# ADAM17 inh: inhibitors of human ADAM17; P78536; recombinant ADAM17, EDANS/DABCYL FRET peptide cleavage; inhibition, % at 6.95 µM; 0.83% of 370,000 active; AID 720648;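 active = inhibition above the mean of compounds lying between control limits plus 3 SD, set per campaign, cut at about 8.5% in these data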;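 also: 0% = DMSO-only wells as the low control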
# FAS-TE inh: blocks the thioesterase domain of human fatty acid synthase; P49327; recombinant FAS-TE, OMFH fluorogenic substrate, fluorescence endpoint; inhibition, % at 15 µM; 0.67% of 360,000 active; AID 602261;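 active = compounds whose normalised, plate-corrected inhibition of enzyme fluorescence in the single-dose primary screen is 50% or more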;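 also: 0% = DMSO with enzyme and 100% = substrate without enzyme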
# ADAM10 inh: inhibits human ADAM10; recombinant ADAM10, EDANS/DABCYL FRET peptide cleavage, 3 h; 0.62% of 370,000 active; O14672; inhibition, % at 7 µM;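 active = inhibition above a per-campaign cutoff equal to the mean of compounds falling between control-based bounds plus 3 SD, cut at about 20% in these data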;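 also: 0% = DMSO wells while the 100% control is not disclosed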
# SENP1 FRET inh: inhibitors of human SENP1 SUMO protease catalytic domain; inhibition, % at 10 µM; recombinant SENP1 catalytic domain, CyPet-SUMO1-YPet FRET cleavage; AID 624204; Q9P0U3; 0.21% of 360,000 active;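 active = inhibition at least 30% at 10 µM, raw YFP signal under a set limit, fluorescence ratio 0.5 to 1.5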;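 also: 0% = enzyme with DMSO and 100% = no enzyme wells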
# Target sequence (Q9P0U3 419-644 limits assumed): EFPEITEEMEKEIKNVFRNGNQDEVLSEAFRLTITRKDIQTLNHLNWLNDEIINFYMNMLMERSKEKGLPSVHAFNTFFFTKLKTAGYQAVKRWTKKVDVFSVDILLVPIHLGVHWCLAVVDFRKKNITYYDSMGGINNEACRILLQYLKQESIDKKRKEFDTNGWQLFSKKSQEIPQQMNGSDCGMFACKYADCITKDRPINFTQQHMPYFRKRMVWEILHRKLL
#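 Test system: human SENP1 catalytic domain; medium: Tris pH 8 buffer plus EDTA, NaCl, BME, BSA, NP40, catalase; incubation: 50 min reaction at room temperature; technique: FRET, CFP and YFP emission; controls: no-enzyme low control and enzyme-plus-DMSO high control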
# SENP1 conf: SENP1 (human) inhibition, single concentration confirmation. shares compounds with SENP1 FRET inh. recombinant SENP1, CyPet-SUMO1-YPet FRET cleavage. 34% of 520 active. AID 651678. inhibition, % at 10 µM; in the data active = inhibition mostly above about 35%, no sharp cut-off; inactive = mostly below about 32%;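 also: 0% = enzyme with DMSO and 100% = no enzyme control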
# SENP1 kin conf: confirmation of human SENP1 SUMO protease inhibitors, kinetic | shares compounds with SENP1 FRET inh | inhibition, % at 10 µM | recombinant SENP1, CyPet-SUMO1-YPet FRET kinetic cleavage | 26% of 520 active; in the data active = inhibition mostly above about 32%, no sharp cut-off; inactive = mostly below about 29%;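 also: 0% = DMSO with enzyme and 100% = no enzyme substrate only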
# ADAM10 confirm: confirmation of inhibitors of human ADAM10. inhibition, % at 6.95 µM. ADAM10 QFRET peptide cleavage, EDANS fluorescence. 1% of 2,100 active. shares compounds with ADAM10 inh;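 active = inhibition above about 20% chosen separately for each screening run, limit read from the data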;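 also: 0% = DMSO wells and 100% = marimastat wells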
# ADAM17 counter: counter-screen for ADAM10 exosite inhibitors: inhibitors of human ADAM17; shares compounds with ADAM10 inh; ADAM17 QFRET peptide cleavage, EDANS fluorescence; inhibition, % at 6.95 µM; 0.5% of 2,100 active; AID 743214;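 active = mean triplicate inhibition above the solvent-only control wells' mean plus 3 SD, cut at about 12% in these data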;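 also: 0% = DMSO wells and 100% = marimastat wells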
# * hit, by the source's call; x = not tested or not shown. A selection: hits, their analogues and other compounds. The true share with any hit is near 1.9%.
SMILES,ADAM17 inh,FAS-TE inh,ADAM10 inh,SENP1 FRET inh,SENP1 conf,SENP1 kin conf,ADAM10 confirm,ADAM17 counter
COC(=O)C1=C(c2ccccc2OCc2ccccc2)C[C@@H]2CC[C@H]1N2C(=O)NCc1ccc(F)cc1,-0.6,16.6,11.8,0.5,x,x,x,x
COC(=O)C1=C(c2cccc(OCc3ccccc3)c2)C[C@@H]2CC[C@H]1N2C(=O)NCc1ccc([N+](=O)[O-])cc1,7.2,22.3,26.1*,3.6,x,x,8.7,2.2
CCCC/C(C)=C/[C@@H](NP(=O)(c1ccccc1)c1ccccc1)c1ccccc1,8.6,15.1,20.2*,-0.9,x,x,7.3,1.7
O=C(NCCN1CCC2(CC1)C(=O)NCN2c1ccccc1)c1ccc2ccccc2c1,-1.5,x,-1.4,x,x,x,x,x
CCN1C(=O)C(=Cc2ccc(N3CCOCC3)o2)C(=O)N(CC)C1=S,-0.9,-4.0,24.6*,49.0*,18.9,9.8,-1.3,-0.1
CN1C(=O)C(=Cc2ccc(N3CCOCC3)o2)C(=O)N(C)C1=S,-3.7,-10.7,3.4,66.4*,3.9,2.6,x,x
CC(NC(=O)OCc1ccccc1)[P+](=O)O (centres undefined),-7.5,x,-0.8,x,x,x,x,x
Cc1c(P(=S)(c2ccccc2)c2ccccc2)c2ccccc2n1C,-3.0,x,-4.7,x,x,x,x,x
CC1=NN=C(c2ccc(N)cc2)c2cc3c(cc2C1)OCO3,-1.7,-2.1,-12.9,42.7*,5.5,-3.5,x,x
CN1c2ccc(Br)cc2[C@@H]2NCC[C@@H]2[C@@H]1CO,-43.7,x,-190.8,x,x,x,x,x
COC(=O)c1ccc(NC(=O)CSc2nc3ccc(N4C(=O)C5C6C=CC(C6)C5C4=O)cc3s2)cc1 (centres undefined),6.8,41.3,25.4*,2.0,x,x,4.7,1.7
Cc1cc(NC(=O)COC(=O)c2c(C)nn(Cc3ccccc3)c2C)no1,-1.9,-3.2,1.1,-1.0,x,x,x,x
COc1cccc(-c2ccc3c(c2)C2c4cnnn4-c4ccccc4C(=O)N2CC3)c1 (centres undefined),-5.8,x,-5.9,x,x,x,x,x
Cc1nn(Cc2ccccc2)c(C)c1C(=O)OCC(=O)Nc1ccccc1SCC#N,2.0,-11.9,3.8,48.0*,4.8,3.6,x,x
CCOc1ccccc1OCC(=O)Nc1ccc(Cl)cc1C(=O)c1ccccc1,5.6,25.3,6.3,2.0,x,x,x,x
O=C(NCCN1CCC2(CC1)C(=O)NCN2c1ccccc1)c1ccc(Cl)cc1,-2.3,x,-1.3,x,x,x,x,x
O=C1NC(=O)C(Sc2ccccc2[N+](=O)[O-])C(=O)N1,-1.6,-0.6,-7.2,31.5*,13.5,15.7,x,x
O=C(NCCN1CCC2(CC1)C(=O)NCN2c1ccccc1)c1ccc(F)cc1,-6.4,x,-11.1,x,x,x,x,x
CN1C[C@H](O)[C@H]2C[C@@H]1c1ccccc1O2,-3.5,x,-15.4,x,x,x,x,x
O=C(COC(=O)c1cccc(O)c1)Nc1ccc(Cl)cc1C(=O)c1ccccc1,8.2,19.8,22.9*,1.4,x,x,6.5,1.5
Brc1ccc2c(c1)-n1nncc1CNC2,-1.6,x,-7.0,x,x,x,x,x
COc1ccc(P2(=O)Nc3ccccc3N2)cc1,4.5,2.0,-12.3,37.6*,94.4*,60.4*,x,x
CCCCCCC(C)(C)c1ccc([C@@H]2C[C@H](O)CC[C@H]2CCCO)c(O)c1,5.5,29.3,27.4*,1.8,x,x,4.7,1.3
COC(=O)C1=C(c2ccccc2OCc2ccccc2)C[C@@H]2CC[C@H]1N2C(=O)NCc1ccc(C(C)(C)C)cc1,4.0,14.6,24.7*,2.7,x,x,11.2,3.0
